This passage reports inhibition and Activity results from ChEMBL document CHEMBL3228034, “Cardenolide analogues. 9. Synthesis and biological activity of 17beta-carbomethoxyethylene and 17beta-cyanoethylene 14alpha-H steroids” (J Med Chem, 1979).

The species named for assay [1] is Cavia porcellus. The assay can be described thus: Inhibition of Na+/K+ ATPase-mediated phosphohydrolase activity in guinea pig myocardium up to 10^-4 M after 30 mins. It is filed as tissue-based. The method in brief:
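Crude membrane preparation from guinea pig myocardium, holding both (Na+,K+)ATPase and Mg2+-ATPase. Incubated 37 °C, 30 min; substrate consumption under 15% without drug. Activity measured as inorganic phosphate liberated per mg protein per hour. Na+,K+ component taken as total minus Mg2+-ATPase activity, the latter measured without Na+ and K+. Drug range 10^-8–10^-4 M, duplicates.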

The species entered for assay [2] is Cavia porcellus. Nature of the assay: Induction of positive inotropic activity in guinea pig atrium assessed as atrial contractility up to 10^-4 M. It is filed as functional, tissue-based. The settings on record: Cardiac atrium. A digest of the protocol:
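Left auricle from guinea pig in Krebs-Henseleit solution, 32 °C, gassed with O2 containing 5% CO2, resting tension about 1 g. Paced by rectangular pulses (10 ms, 100/min) at 20% above threshold voltage. Change in isometric contraction calculated relative to control atria.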

Each structure is given as a SMILES string. Active and inactive are the calls of the source.

`COC(=O)/C=C/[C@H]1CC[C@H]2[C@@H]3CC[C@H]4C[C@@H](O)CC[C@]4(C)[C@H]3CC[C@]12C`: in the assay listed under Cavia porcellus [1], the inhibition result was “inactive”. Further, the outcome in the assay listed under Cavia porcellus [2] was inactive.

Take `C[C@]12CC[C@H](O)C[C@@H]1CC[C@@H]1[C@@H]2CC[C@]2(C)[C@@H](/C=C/C#N)CC[C@@H]12`: the inhibition result in the assay filed under Cavia porcellus [1] is “inactive”. Further, the result in the assay listed under Cavia porcellus [2] was inactive.

With `C[C@]12CC[C@@H](O)C[C@H]1CC[C@@H]1[C@@H]2CC[C@]2(C)[C@@H](/C=C/C#N)CC[C@@H]12`, the inhibition result in the assay listed under Cavia porcellus [1] was “inactive”. Further, the outcome in the assay filed under Cavia porcellus [2] was inactive.

Turning to `C[C@]12CC[C@H](O)C[C@@H]1CC[C@@H]1[C@@H]2CC[C@]2(C)[C@@H](/C=C\C#N)CC[C@@H]12`, the inhibition entry in the assay listed under Cavia porcellus [1] is “inactive”. Further, the outcome in the assay listed under Cavia porcellus [2] was inactive.

As to `COC(=O)/C=C/[C@H]1CC[C@H]2[C@@H]3CC[C@@H]4C[C@H](O)CC[C@]4(C)[C@H]3CC[C@]12C`, the inhibition result in the assay filed under Cavia porcellus [1] was “inactive”. Besides, the result in the assay filed under Cavia porcellus [2] was inactive.

As for `C[C@]12CC[C@H]3[C@@H](CCC4=C[C@@H](O)CC[C@@]43C)[C@@H]1CC[C@@H]2/C=C/C#N`, the inhibition result in the assay listed under Cavia porcellus [1] is “inactive”. Besides, the outcome in the assay listed under Cavia porcellus [2] was inactive.

In the case of `COC(=O)/C=C/[C@H]1CC[C@H]2[C@@H]3CCC4=C[C@@H](O)CC[C@]4(C)[C@H]3CC[C@]12C`, in the assay listed under Cavia porcellus [1], the inhibition entry is “inactive”. The outcome in the assay listed under Cavia porcellus [2] was inactive.

Turning to `C[C@]12CC[C@H](O)C[C@H]1CC[C@@H]1[C@@H]2CC[C@]2(C)[C@@H](/C=C/C#N)CC[C@@H]12`, in the assay filed under Cavia porcellus [1], the inhibition entry was “inactive”. The result in the assay filed under Cavia porcellus [2] was inactive.

`C[C@]12CC[C@H](O)C[C@H]1CC[C@@H]1[C@@H]2CC[C@]2(C)[C@@H](/C=C\C#N)CC[C@@H]12`: the inhibition entry in the assay listed under Cavia porcellus [1] is “inactive”. In addition, in the assay filed under Cavia porcellus [2], the outcome was inactive.

On to `C[C@]12CC[C@H]3[C@@H](CCC4=C[C@@H](O)CC[C@@]43C)[C@@H]1CC[C@@H]2/C=C\C#N`, for which the inhibition result in the assay listed under Cavia porcellus [1] is “inactive”. Moreover, the outcome in the assay filed under Cavia porcellus [2] was inactive.

`C[C@]12CC[C@@H](O)C[C@H]1CC[C@@H]1[C@@H]2CC[C@]2(C)[C@@H](/C=C\C#N)CC[C@@H]12`: in the assay listed under Cavia porcellus [1], the inhibition entry was “inactive”. For the same compound, the outcome in the assay listed under Cavia porcellus [2] was inactive.

`COC(=O)/C=C/[C@H]1CC[C@H]2[C@@H]3CC[C@@H]4C[C@@H](O)CC[C@]4(C)[C@H]3CC[C@]12C`: in the assay listed under Cavia porcellus [1], the inhibition result is “inactive”. The result in the assay filed under Cavia porcellus [2] was inactive.
